Results as given in ChEMBL document CHEMBL4270657, “Efficient synthesis of new phenanthridine Wnt/β-catenin signaling pathway agonists” (Eur J Med Chem, 2018).
Active and inactive are the calls of the source. The calls are words filed in the database; no cut-off is given here.

Columns and labels:
[1] = tested on: HEK293; experiment: Activation of Wnt/beta-catenin signaling pathway (unknown origin) expressed in HEK293 cells harboring pEGFP-C1/TOP Flash/LacZ in Wnt3a conditioned medium after 6 hrs by luciferase reporter gene assay; type: cell-based; settings: Homo sapiens
How it was run: (§1)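 HEK293T cells in DMEM with 10% heat-inactivated FBS, 37°C, 5% CO2. Cells in 24-well plates were transfected with 250 ng plasmid per well (20 ng TOPFlash, 25 ng EGFP-C1, LacZ filler). 18 h later they were treated in Wnt3a CM or control CM for 6 h. Lysate GFP fluorescence was read first, then luciferase luminescence.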

[2] = biological target: Axin-1 (Mus musculus) (UniProt O35625); experiment: Inhibition of HLY179 binding to mouse His6-tagged AXIN DAX domain expressed in Escherichia coli at 80 uM after 1 to 2 hrs by Western blot analysis
[3] = tested on: HEK293; experiment: Activation of Wnt/beta-catenin signaling pathway (unknown origin) expressed in HEK293 cells harboring pEGFP-C1/TOP Flash/LacZ in Wnt3a conditioned medium assessed as increase in AXIN2 gene expression at 0.5 to 5 uM after 6 hrs by luciferase reporter gene assay; type: cell-based; settings: Homo sapiens
How it was run: (§2)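 HEK293T cells were treated with compound plus control or Wnt3a CM for 6 h. Total RNA was extracted with TRIzol and reverse-transcribed with oligo(dT) priming. Transcripts were quantified by PCR with target primers (DKK1 given) and GAPDH primers as reference.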

[4] = tested on: HEK293; experiment: Activation of Wnt/beta-catenin signaling pathway (unknown origin) expressed in HEK293 cells harboring pEGFP-C1/TOP Flash/LacZ in Wnt3a conditioned medium assessed as increase in DKK1 gene expression at 0.5 to 5 uM after 6 hrs by luciferase reporter gene assay; type: cell-based; settings: Homo sapiens; how it was run: as §2
[5] = tested on: HEK293; experiment: Activation of Wnt/beta-catenin signaling pathway (unknown origin) expressed in HEK293 cells harboring pEGFP-C1/TOP Flash/LacZ at 5 to 20 uM in Wnt3a conditioned medium after 6 hrs by luciferase reporter gene assay; type: cell-based; settings: Homo sapiens; how it was run: as §1

Chain of Axin-1 (Mus musculus) (O35625 whole entry, the tested form may be a part): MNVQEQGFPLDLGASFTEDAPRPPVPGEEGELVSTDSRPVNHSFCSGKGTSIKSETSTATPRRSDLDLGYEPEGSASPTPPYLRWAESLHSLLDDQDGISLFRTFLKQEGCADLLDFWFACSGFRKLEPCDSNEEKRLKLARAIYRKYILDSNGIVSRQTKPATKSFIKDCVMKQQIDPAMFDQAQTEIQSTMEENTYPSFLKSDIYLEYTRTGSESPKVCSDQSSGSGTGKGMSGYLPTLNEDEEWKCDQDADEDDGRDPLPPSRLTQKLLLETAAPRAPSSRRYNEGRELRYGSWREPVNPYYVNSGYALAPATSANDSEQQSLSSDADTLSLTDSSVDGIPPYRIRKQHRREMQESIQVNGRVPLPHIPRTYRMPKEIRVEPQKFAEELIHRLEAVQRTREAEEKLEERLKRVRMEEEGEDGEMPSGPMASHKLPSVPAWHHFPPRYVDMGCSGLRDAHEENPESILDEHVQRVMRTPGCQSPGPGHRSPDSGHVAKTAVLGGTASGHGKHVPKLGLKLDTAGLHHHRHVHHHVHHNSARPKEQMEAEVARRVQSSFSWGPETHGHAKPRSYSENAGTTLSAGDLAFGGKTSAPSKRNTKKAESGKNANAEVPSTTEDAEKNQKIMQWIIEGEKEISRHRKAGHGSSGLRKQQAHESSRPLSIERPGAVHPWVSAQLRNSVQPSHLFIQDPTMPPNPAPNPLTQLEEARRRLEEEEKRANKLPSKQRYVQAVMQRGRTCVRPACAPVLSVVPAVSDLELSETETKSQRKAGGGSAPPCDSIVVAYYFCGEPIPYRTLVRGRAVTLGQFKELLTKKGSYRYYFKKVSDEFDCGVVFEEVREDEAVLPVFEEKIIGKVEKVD

inhibition [2]	Compound	CD [1]	Activity [3]	Activity [4]	Activity [5]
Active	CCN1Cc2cc(OCc3cccnc3)c(OCc3cccnc3)cc2-c2cccc(C)c21	5 µM	–	–	–
Active	CCN1Cc2cc(OCc3cc(C)nn3C)c(OCc3cc(C)nn3C)cc2-c2cccc(C)c21	0.15 µM	Active	Active	–
Active	COc1ccc2c(c1)CN(C)c1c(C)cccc1-2	–	–	–	–
Active	CCN1Cc2cc(OC)ccc2-c2cccc(C)c21	–	–	–	Active
–	Cc1cc(COc2ccccc2)n(C)n1	–	–	–	Active
–	CCN1Cc2cc(OC)c(OC)cc2-c2cccc(C)c21	5 µM	–	–	Active
–	c1ccc(OCc2cccnc2)cc1	–	–	–	Active
Active	CCN1Cc2cc(OCc3cc(C)n(C)n3)ccc2-c2cccc(C)c21	3 µM	Active	Active	–
–	CCN1Cc2cc(OCc3cccnc3)ccc2-c2cccc(C)c21	1.5 µM	–	–	–
–	Cc1cc(COc2ccccc2)nn1C	–	–	–	Active
Active	CCN1Cc2cc(OCc3cc(C)nn3C)ccc2-c2cccc(C)c21	0.5 µM	–	–	–
